In ChEMBL document CHEMBL3792298, “Design, synthesis and in vitro evaluation studies of sulfonyl-amino-acetamides as small molecule BACE-1 inhibitors” (Bioorg Med Chem, 2016) one finds IC50 and inhibition data, which are given here for 33 molecules.

The target in the first assay is T1, Beta-secretase 1 (Homo sapiens, UniProt P56817). In words: Inhibition of human BACE1 expressed in recombinant baculovirus-infected insect cells using rhodamine conjugated APP-based EVNLDAEFK as substrate after 60 mins by FRET analysis. An outline of the steps: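 FRET cleavage assay from a commercial BACE-1 kit, following supplier protocol. It used 3X BACE-1 enzyme (1U/ml) in 50mM sodium acetate buffer, pH 4.5. Test compounds were prepared as 10mM DMSO stocks and diluted with buffer. After 60 min incubation, fluorescence was read at 545 nm excitation.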
T1 sequence (P56817 whole entry): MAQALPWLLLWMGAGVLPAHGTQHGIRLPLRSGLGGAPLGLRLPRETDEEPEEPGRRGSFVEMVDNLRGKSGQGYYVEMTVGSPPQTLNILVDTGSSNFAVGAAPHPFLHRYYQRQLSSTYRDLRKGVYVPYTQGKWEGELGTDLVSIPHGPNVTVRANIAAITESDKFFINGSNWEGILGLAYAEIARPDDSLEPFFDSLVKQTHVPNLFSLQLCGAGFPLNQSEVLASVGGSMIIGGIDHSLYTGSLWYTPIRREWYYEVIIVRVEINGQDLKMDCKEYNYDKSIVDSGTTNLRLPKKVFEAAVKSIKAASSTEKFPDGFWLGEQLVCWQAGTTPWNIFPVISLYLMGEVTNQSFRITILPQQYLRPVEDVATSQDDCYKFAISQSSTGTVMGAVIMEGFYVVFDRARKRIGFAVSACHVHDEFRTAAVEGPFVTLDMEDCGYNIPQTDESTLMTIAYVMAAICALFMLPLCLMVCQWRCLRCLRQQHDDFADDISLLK
Take `CC(=O)Nc1ccc(S(=O)(=O)NCC(=O)Nc2ccc(C)cc2C)cc1`: the IC50 (in general, the point on the concentration scale where inhibition reaches its midpoint) amounted to 7.9 µM.

The next assay has as its target T1, Beta-secretase 1. Put plainly: Inhibition of human BACE1 expressed in recombinant baculovirus-infected insect cells using rhodamine conjugated APP-based EVNLDAEFK as substrate at 10 uM after 60 mins by FRET analysis. The method in brief: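 Commercial BACE-1 FRET kit run per supplier protocol, with 3X BACE-1 enzyme (1U/ml) in 50mM sodium acetate buffer, pH 4.5. Compounds were made as 10mM DMSO stocks and diluted in buffer to a final 10µM. After 60 min incubation, fluorescence was read with excitation at 545 nm. Percent inhibition is given as mean ± S.D. of triplicate independent experiments.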
As to `Cc1ccc(S(=O)(=O)NCC(=O)Nc2ccc(Cl)cc2)cc1`, the inhibition (in general, the drop in the measured response relative to a control, in per cent) was found to be 25.3%.

Turning to `O=C(CNS(=O)(=O)c1ccccc1)Nc1ccccc1`, the inhibition was found to be 8.72%. As for `CC(=O)Nc1ccc(S(=O)(=O)NCC(=O)Nc2ccc(Cl)cc2)cc1`, the inhibition is 37.1%. The same measure, in the same setting: to `O=C(CNS(=O)(=O)c1cccc([N+](=O)[O-])c1)Nc1cccc(Cl)c1` belongs 42.1%; to `Cc1ccc(S(=O)(=O)NCC(=O)Nc2ccc(C)cc2C)cc1`, 35%.

As for `O=C(CNS(=O)(=O)c1ccc([N+](=O)[O-])cc1)Nc1ccc(Cl)cc1`, the inhibition was determined as 9.89%.

Turning to `O=C(CNS(=O)(=O)c1ccc(Cl)cc1)Nc1ccccc1`, the inhibition came out at 22.8%. Regarding `O=C(CNS(=O)(=O)c1ccccc1)Nc1cccc(Cl)c1`, the inhibition worked out at 4.83%. On to `COc1ccc(S(=O)(=O)NCC(=O)Nc2cccc(Cl)c2)cc1`, for which the inhibition stood at 38.3%. For the molecule `Cc1ccc(S(=O)(=O)NCC(=O)Nc2cccc(Cl)c2)cc1`, the inhibition turned out to be 31.8%.

`Cc1ccccc1S(=O)(=O)NCC(=O)Nc1ccccc1`: the inhibition came to 18.5%. Same read-out and setting: under `CC(=O)Nc1ccc(S(=O)(=O)NCC(=O)Nc2ccccc2)cc1` stands 28.9%; under `CC(=O)Nc1ccc(S(=O)(=O)NCC(=O)Nc2ccc(C)cc2C)cc1`, 61.9%; under `O=C(CNS(=O)(=O)c1ccc([N+](=O)[O-])cc1)Nc1ccccc1`, 5.03%. On the same count and under the same terms, under `COc1ccc(S(=O)(=O)NCC(=O)Nc2ccc(Cl)cc2)cc1` stands 35.1%. For the molecule `Cc1ccc(NC(=O)CNS(=O)(=O)c2ccccc2[N+](=O)[O-])c(C)c1`, the inhibition worked out at 21.6%.

Turning to `O=C(CNS(=O)(=O)c1cccc([N+](=O)[O-])c1)Nc1ccc(Cl)cc1`, the inhibition was 29.5%.

For `Cc1ccc(NC(=O)CNS(=O)(=O)c2ccc([N+](=O)[O-])cc2)c(C)c1`, the inhibition was 9.49%. As to `O=C(CNS(=O)(=O)c1ccc(Cl)cc1)Nc1ccc(Cl)cc1`, the inhibition stood at 34.8%. Turning to `Cc1ccc(NC(=O)CNS(=O)(=O)c2ccccc2)c(C)c1`, the inhibition was found to be 5.38%. With `COc1ccc(S(=O)(=O)NCC(=O)Nc2ccccc2)cc1`, the inhibition is 28.6%. On the same count and under the same terms, to `O=C(CNS(=O)(=O)c1ccccc1[N+](=O)[O-])Nc1ccccc1` belongs 14.9%; to `COc1ccc(S(=O)(=O)NCC(=O)Nc2ccc(C)cc2C)cc1`, 28.4%.

In the case of `O=C(CNS(=O)(=O)c1ccc(Cl)cc1)Nc1cccc(Cl)c1`, the inhibition was found to be 48.6%. The same measure, in the same setting: under `O=C(CNS(=O)(=O)c1ccc([N+](=O)[O-])cc1)Nc1cccc(Cl)c1` stands 17%; under `CC(=O)Nc1ccc(S(=O)(=O)NCC(=O)Nc2cccc(Cl)c2)cc1`, 52.9%. For the molecule `O=C(CNS(=O)(=O)c1cccc([N+](=O)[O-])c1)Nc1ccccc1`, the inhibition came to 42%. On to `Cc1ccc(NC(=O)CNS(=O)(=O)c2ccc(Cl)cc2)c(C)c1`, for which the inhibition amounted to 35.9%. Consider `Cc1ccc(NC(=O)CNS(=O)(=O)c2cccc([N+](=O)[O-])c2)c(C)c1`, for which the inhibition worked out at 41%. As to `O=C(CNS(=O)(=O)c1ccccc1)Nc1ccc(Cl)cc1`, the inhibition turned out to be 5.09%. Turning to `O=C(CNS(=O)(=O)c1ccccc1[N+](=O)[O-])Nc1cccc(Cl)c1`, the inhibition is 17.5%. With `Cc1ccc(S(=O)(=O)NCC(=O)Nc2ccccc2)cc1`, the inhibition stood at 21.9%. For `O=C(CNS(=O)(=O)c1ccccc1[N+](=O)[O-])Nc1ccc(Cl)cc1`, the inhibition turned out to be 18.5%.
